In test [1] the target is T1, TLR2/TLR6 (Mus musculus) (UniProt Q9QUN7+Q9EPW9). The experiment in a line: Inhibition of TLR2/6 in BALB/c mouse BMDM assessed as downregulation of BLP-stimulated IL-6 level at 5 ug/ml preincubated for 18 hrs followed by BLP challenge measured after 24 hrs by ELISA relative to control. The test is classed as protein-complex assay. Summed up: (§1)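 BALB/c male bone marrow macrophages were differentiated 7 days with L929 supernatant (≥99% CD11b+/F4/80+). Cells were plated at 2 × 10^5/well in triplicate, rested overnight, and given compounds at 5 μg/mL for 18 h. They were then stimulated with 100 ng/mL S. minnesota LPS, 10 ng/mL Pam3CSK4 (BLP) or 0.01 μM CpG for 24 h. Supernatant IL-12p40 and IL-6 were measured by ELISA (sensitivity 16 pg/mL).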
(In general: ELISA stands for enzyme-linked immunosorbent assay.)

The target of test [2] is T1, TLR2/TLR6 (Mus musculus). Put plainly: Inhibition of TLR2/6 in BALB/c mouse BMDM assessed as downregulation of BLP-stimulated IL-12p40 level at 5 ug/ml preincubated for 18 hrs followed by BLP challenge measured after 24 hrs by ELISA relative to control. The test is classed as protein-complex assay. Summed up: as §1
For test [3], the target named is T2, Toll-like receptor 9 (Mus musculus) (UniProt Q9EQU3).
T2 sequence (whole entry): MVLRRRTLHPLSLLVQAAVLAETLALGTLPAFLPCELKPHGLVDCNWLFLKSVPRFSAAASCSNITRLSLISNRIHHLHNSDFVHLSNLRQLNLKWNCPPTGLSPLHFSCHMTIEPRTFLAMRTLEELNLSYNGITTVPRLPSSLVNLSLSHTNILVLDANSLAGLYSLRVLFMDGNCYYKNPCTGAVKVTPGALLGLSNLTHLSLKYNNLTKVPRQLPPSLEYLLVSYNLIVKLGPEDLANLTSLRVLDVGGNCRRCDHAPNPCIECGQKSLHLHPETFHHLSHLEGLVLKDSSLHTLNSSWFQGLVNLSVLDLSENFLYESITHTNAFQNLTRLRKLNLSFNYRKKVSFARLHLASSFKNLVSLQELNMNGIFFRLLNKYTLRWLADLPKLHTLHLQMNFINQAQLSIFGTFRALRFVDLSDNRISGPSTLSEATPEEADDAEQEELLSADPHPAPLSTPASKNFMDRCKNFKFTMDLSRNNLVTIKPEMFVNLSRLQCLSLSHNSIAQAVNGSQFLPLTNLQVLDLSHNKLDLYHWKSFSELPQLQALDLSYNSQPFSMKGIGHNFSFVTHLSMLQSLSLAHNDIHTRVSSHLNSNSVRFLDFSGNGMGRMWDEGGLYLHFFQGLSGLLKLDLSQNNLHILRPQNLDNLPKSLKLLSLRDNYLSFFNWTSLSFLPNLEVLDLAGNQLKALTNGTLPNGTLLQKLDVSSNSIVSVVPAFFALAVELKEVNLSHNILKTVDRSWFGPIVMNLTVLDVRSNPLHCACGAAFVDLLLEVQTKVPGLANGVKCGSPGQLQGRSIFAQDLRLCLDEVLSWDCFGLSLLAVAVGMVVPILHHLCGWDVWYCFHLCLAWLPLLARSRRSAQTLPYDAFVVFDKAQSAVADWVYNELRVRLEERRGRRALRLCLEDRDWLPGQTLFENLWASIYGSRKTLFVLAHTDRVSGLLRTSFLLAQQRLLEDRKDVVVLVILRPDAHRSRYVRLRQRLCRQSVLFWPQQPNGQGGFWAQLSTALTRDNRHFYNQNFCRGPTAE
The experiment in a line: Inhibition of TLR9 in BALB/c mouse BMDM assessed as downregulation of CpG-stimulated IL-6 level at 5 ug/ml preincubated for 18 hrs followed by CpG challenge measured after 24 hrs by ELISA relative to control. Summed up:
as §1

Test [4] concerns the target T3, Toll-like receptor 4 (Mus musculus) (UniProt Q9QUK6).
T3 sequence (whole entry): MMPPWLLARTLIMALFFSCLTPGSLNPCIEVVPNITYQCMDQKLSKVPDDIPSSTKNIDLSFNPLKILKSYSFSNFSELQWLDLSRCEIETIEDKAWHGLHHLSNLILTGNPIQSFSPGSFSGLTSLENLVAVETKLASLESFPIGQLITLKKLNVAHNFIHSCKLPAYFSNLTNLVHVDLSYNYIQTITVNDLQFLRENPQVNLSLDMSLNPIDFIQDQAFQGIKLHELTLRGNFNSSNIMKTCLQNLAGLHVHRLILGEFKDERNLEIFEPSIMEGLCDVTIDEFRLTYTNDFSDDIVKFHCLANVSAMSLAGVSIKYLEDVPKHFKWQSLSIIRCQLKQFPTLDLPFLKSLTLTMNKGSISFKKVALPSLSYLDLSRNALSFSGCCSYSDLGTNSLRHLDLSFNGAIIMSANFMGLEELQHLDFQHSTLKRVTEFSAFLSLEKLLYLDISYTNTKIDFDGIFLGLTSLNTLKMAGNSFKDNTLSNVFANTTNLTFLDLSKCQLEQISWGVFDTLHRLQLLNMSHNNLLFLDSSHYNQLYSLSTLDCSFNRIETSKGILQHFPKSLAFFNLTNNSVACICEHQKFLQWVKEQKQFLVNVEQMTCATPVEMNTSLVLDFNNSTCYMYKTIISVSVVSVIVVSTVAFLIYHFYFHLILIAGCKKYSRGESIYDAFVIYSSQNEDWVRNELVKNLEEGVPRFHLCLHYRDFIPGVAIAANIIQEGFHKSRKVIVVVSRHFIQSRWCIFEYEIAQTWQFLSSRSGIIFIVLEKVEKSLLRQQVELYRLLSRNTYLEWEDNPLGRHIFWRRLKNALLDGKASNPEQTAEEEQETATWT
Put plainly: Inhibition of TLR4 in BALB/c mouse BMDM assessed as downregulation of LPS-stimulated IL-12p40 level at 5 ug/ml preincubated for 18 hrs followed by LPS challenge measured after 24 hrs by ELISA relative to control. Summed up:
as §1

In test [5] the target is T3, Toll-like receptor 4 (Mus musculus). Put plainly: Inhibition of TLR4 in BALB/c mouse BMDM assessed as downregulation of LPS-stimulated IL-6 level at 5 ug/ml preincubated for 18 hrs followed by LPS challenge measured after 24 hrs by ELISA relative to control. Summed up:
as §1

In test [6] the target is T2, Toll-like receptor 9 (Mus musculus). The experiment in a line: Inhibition of TLR9 in BALB/c mouse BMDM assessed as downregulation of CpG-stimulated IL-12p40 level at 5 ug/ml preincubated for 18 hrs followed by CpG challenge measured after 24 hrs by ELISA relative to control. Summed up:
as §1

The source made the active and inactive calls. No rule for the calls is given here.

Regarding `O=S(=O)(Cc1ccc(F)cc1)NCCN1CCOCC1`, the inhibition entry (on TLR2/TLR6 (Mus musculus) [1]; on TLR2/TLR6 (Mus musculus) [2]; in test [3]; in test [4]; in test [5]; in test [6]) was “inactive” each time.
On to `COc1ccc2c(CS(=O)(=O)NCCN3CCCC3)cc(=O)oc2c1`, for which the inhibition result (on TLR2/TLR6 (Mus musculus) [1]; in test [3]; in test [5]; in test [6]) was “inactive” in each case. Further, the inhibition result (at TLR2/TLR6 (Mus musculus) [2]; in test [4]) was “Active” in each case.
Take `CN(C)CCN(C)CCS(=O)(=O)NCc1ccc(Br)cc1`: the inhibition entry (on TLR2/TLR6 (Mus musculus) [1]; in test [4]; in test [6]) was “Active” throughout. In addition, the inhibition result (at TLR2/TLR6 (Mus musculus) [2]; in test [3]; in test [5]) was “inactive” in each case.
Turning to `CN1CCN(CCS(=O)(=O)c2ccccc2)CC1`, the inhibition entry (at TLR2/TLR6 (Mus musculus) [1]; on TLR2/TLR6 (Mus musculus) [2]; in test [3]; in test [4]; in test [5]; in test [6]) was “inactive” each time.
For `O=C(Cc1ccccc1)NCCN1CCOCC1`, the inhibition result (on TLR2/TLR6 (Mus musculus) [1]; at TLR2/TLR6 (Mus musculus) [2]; in test [5]) was “inactive” each time. Also, the inhibition entry in test [3], in test [4] and in test [6] was “Active” each time.
Regarding `Cc1ccc(CNS(=O)(=O)CCN(C)C)cc1`, the inhibition entry (on TLR2/TLR6 (Mus musculus) [1]; at TLR2/TLR6 (Mus musculus) [2]; in test [3]; in test [4]; in test [5]; in test [6]) was “inactive” in each case.
As to `CN(C)CCS(=O)(=O)Nc1ccc(F)cc1`, the inhibition entry (on TLR2/TLR6 (Mus musculus) [1]; at TLR2/TLR6 (Mus musculus) [2]; in test [3]; in test [5]; in test [6]) was “inactive” each time. Besides, the inhibition entry in test [4] is “Active”.
With `CN(C)CCNS(=O)(=O)Cc1ccc2ccccc2c1`, the inhibition result (at TLR2/TLR6 (Mus musculus) [1]; at TLR2/TLR6 (Mus musculus) [2]; in test [3]; in test [4]; in test [5]; in test [6]) was “inactive” each time.
Regarding `O=S(=O)(CCN1CCOCC1)NCc1ccc(F)cc1`, the inhibition result (at TLR2/TLR6 (Mus musculus) [1]; in test [3]; in test [5]; in test [6]) was “Active” each time. Besides, the inhibition result (on TLR2/TLR6 (Mus musculus) [2]; in test [4]) was “inactive” throughout.
For the compound `COc1cccc(C(=O)NCCN2CCOCC2)c1`, the inhibition entry (on TLR2/TLR6 (Mus musculus) [1]; in test [5]; in test [6]) was “inactive” in each case. In addition, the inhibition entry (at TLR2/TLR6 (Mus musculus) [2]; in test [3]; in test [4]) was “Active” throughout.
On to `Cc1ccc(CS(=O)(=O)CCN2CCCC2)cc1`, for which the inhibition entry (on TLR2/TLR6 (Mus musculus) [1]; at TLR2/TLR6 (Mus musculus) [2]; in test [4]; in test [5]) was “Active” throughout. Also, the inhibition result in test [3] and in test [6] was “inactive” each time.
`O=S(=O)(CCCN1CCOCC1)Cc1ccc(Br)cc1`: the inhibition entry at TLR2/TLR6 (Mus musculus) [1] is “Active”. Besides, the inhibition result (on TLR2/TLR6 (Mus musculus) [2]; in test [3]; in test [4]; in test [5]; in test [6]) was “inactive” each time.
As for `O=[N+]([O-])c1ccc(CNS(=O)(=O)CCN2CCCC2)cc1`, the inhibition entry (on TLR2/TLR6 (Mus musculus) [1]; at TLR2/TLR6 (Mus musculus) [2]; in test [3]; in test [4]; in test [5]; in test [6]) was “inactive” throughout.
On to `CC[C@H](C)NCCS(=O)(=O)Cc1cccc(F)c1`, for which the inhibition entry (on TLR2/TLR6 (Mus musculus) [1]; on TLR2/TLR6 (Mus musculus) [2]; in test [3]; in test [4]; in test [5]; in test [6]) was “inactive” throughout.
Consider `O=S(=O)(CCCN1CCCC1)Cc1ccc(Br)cc1`, for which the inhibition entry (at TLR2/TLR6 (Mus musculus) [1]; at TLR2/TLR6 (Mus musculus) [2]; in test [3]; in test [4]; in test [5]; in test [6]) was “inactive” throughout.
Turning to `CN(C)CCS(=O)(=O)Cc1cccc(F)c1`, the inhibition entry (on TLR2/TLR6 (Mus musculus) [1]; on TLR2/TLR6 (Mus musculus) [2]; in test [3]; in test [4]; in test [5]; in test [6]) was “inactive” each time.
On to `O=S(=O)(CCN1CCCC1)NCc1ccc(F)cc1`, for which the inhibition entry (at TLR2/TLR6 (Mus musculus) [1]; at TLR2/TLR6 (Mus musculus) [2]; in test [4]) was “inactive” each time. For the same compound, the inhibition entry in test [3], in test [5] and in test [6] was “Active” in each case.
Turning to `O=S(=O)(CCN1CCSCC1)c1ccccc1`, the inhibition result (on TLR2/TLR6 (Mus musculus) [1]; on TLR2/TLR6 (Mus musculus) [2]; in test [3]; in test [6]) was “inactive” each time. Also, the inhibition result in test [4] and in test [5] was “Active” throughout.
